{"source": "ChEMBL document CHEMBL1157754", "about": "“Polyketides from the ascomycete fungus Leptosphaeria sp” (J Nat Prod, 2010)", "format_in_all_cases": "functional, organism-based", "key": {"Aspergillus flavus": {"system": "Aspergillus flavus", "experiment": "Antifungal activity against Aspergillus flavus CGMCC 3.0951 after 48 hrs by Alamar blue assay", "settings": "CGMCC 3.0951, 48 h"}, "Pyricularia oryzae": {"system": "Pyricularia oryzae", "experiment": "Antifungal activity against Pyricularia oryzae CGMCC 3.3283 after 48 hrs by Alamar blue assay", "settings": "CGMCC 3.3283, 48 h", "outline": "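Broth microdilution per NCCLS recommendations, in triplicate. Strain grown on PDA, then in broth at 28 °C for 48 h. Final suspension 10^4 hyphae/mL in PDB. Samples from 4 mg/mL DMSO stock, serially diluted. Alamar blue added as indicator; incubated 28 °C for 48 h. Fluorescence read at Ex/Em 544/590 nm. Inhibition plotted against concentration to give IC50.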"}, "Microdochium nivale": {"system": "Microdochium nivale", "experiment": "Antifungal activity against Fusarium nivale CGMCC 3.4600 after 48 hrs by Alamar blue assay", "settings": "CGMCC 3.4600, 48 h", "outline": "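Plant-pathogen broth microdilution per NCCLS, in triplicate. F. nivale was grown on PDA, then in broth at 28 °C for 48 h, and suspended at 10^4 hyphae/mL in PDB. Serial dilutions were made from a 4 mg/mL DMSO stock. Alamar blue was the indicator and carbendazim the positive control. After incubation at 28 °C for 48 h, fluorescence was read at 544/590 nm, and IC50 was derived from the inhibition-concentration plot.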"}}}
{"smiles": "C[C@@H]1[C@H](O)[C@@H](C)/C=C/C=C/C=C/C=C/C=C/C=C/C=C/[C@H](O[C@@H]2O[C@H](C)[C@@H](O)[C@H](N)[C@@H]2O)C[C@@H]2O[C@](O)(C[C@@H](O)C[C@@H](O)[C@H](O)CC[C@@H](O)C[C@@H](O)CC(=O)O[C@H]1C)C[C@H](O)[C@H]2C(=O)O", "note": "[AMPHOTERICIN B]", "values": [{"measurement": "IC50", "setting": "Aspergillus flavus", "result": 3.3, "unit": "µM"}]}
{"smiles": "COC(=O)Nc1nc2ccccc2[nH]1", "note": "[CARBENDAZIM]", "values": [{"measurement": "IC50", "setting": "Pyricularia oryzae", "result": 5, "unit": "µM"}, {"measurement": "IC50", "setting": "Microdochium nivale", "result": 2.6, "unit": "µM"}]}
{"smiles": "C[C@@H]1CC(=O)c2c(coc2-c2c(O)cccc2O)[C@@H]1O", "note": "[LEPTOSPHAERIN A]", "values": [{"measurement": "IC50", "setting": "Aspergillus flavus", "result": "> 150", "unit": "µM"}, {"measurement": "IC50", "setting": "Pyricularia oryzae", "result": "> 150", "unit": "µM"}, {"measurement": "IC50", "setting": "Microdochium nivale", "result": "> 150", "unit": "µM"}]}
{"smiles": "C[C@@H]1CC(=O)c2c(coc2-c2c(O)cccc2O)[C@H]1O", "note": "[LEPTOSPHAERIN B]", "values": [{"measurement": "IC50", "setting": "Aspergillus flavus", "result": "> 150", "unit": "µM"}, {"measurement": "IC50", "setting": "Pyricularia oryzae", "result": "> 150", "unit": "µM"}, {"measurement": "IC50", "setting": "Microdochium nivale", "result": "> 150", "unit": "µM"}]}
{"smiles": "CC1=C[C@H](O)[C@@]2(Oc3cccc(O)c3C2=O)[C@H](C)C1=O", "note": "[LEPTOSPHAERIN C]", "values": [{"measurement": "IC50", "setting": "Aspergillus flavus", "result": 81.4, "unit": "µM"}, {"measurement": "IC50", "setting": "Pyricularia oryzae", "result": 80.3, "unit": "µM"}, {"measurement": "IC50", "setting": "Microdochium nivale", "result": 144, "unit": "µM"}]}
{"smiles": "Cc1cc(O)c2c(c1O)COc1cccc(O)c1C2=O", "note": "[LEPTOSPHAERIN D]", "values": [{"measurement": "IC50", "setting": "Aspergillus flavus", "result": "> 150", "unit": "µM"}, {"measurement": "IC50", "setting": "Pyricularia oryzae", "result": 18.1, "unit": "µM"}, {"measurement": "IC50", "setting": "Microdochium nivale", "result": 12.5, "unit": "µM"}]}
{"smiles": "Cc1cc(CO)c2c(=O)c3c(O)cc(O)cc3oc2c1", "note": "[LEPTOSPHAERIN E]", "values": [{"measurement": "IC50", "setting": "Aspergillus flavus", "result": "> 150", "unit": "µM"}, {"measurement": "IC50", "setting": "Pyricularia oryzae", "result": "> 150", "unit": "µM"}, {"measurement": "IC50", "setting": "Microdochium nivale", "result": "> 150", "unit": "µM"}]}
{"smiles": "C[C@@H]1C[C@H](O)[C@H]2C(=O)c3c(O)cccc3O[C@]2(C)[C@H]1O", "note": "[LEPTOSPHAERIN F]", "values": [{"measurement": "IC50", "setting": "Aspergillus flavus", "result": "> 150", "unit": "µM"}, {"measurement": "IC50", "setting": "Pyricularia oryzae", "result": "> 150", "unit": "µM"}, {"measurement": "IC50", "setting": "Microdochium nivale", "result": "> 150", "unit": "µM"}]}
{"smiles": "C[C@@H]1CC(O)=C2C(=O)c3c(O)cccc3O[C@]2(C)[C@H]1O", "note": "[LEPTOSPHAERIN G]", "values": [{"measurement": "IC50", "setting": "Aspergillus flavus", "result": 14.8, "unit": "µM"}, {"measurement": "IC50", "setting": "Pyricularia oryzae", "result": "> 150", "unit": "µM"}, {"measurement": "IC50", "setting": "Microdochium nivale", "result": "> 150", "unit": "µM"}]}
